Screens: PubChem, several laboratories
Shown are actives, neighbours in structure and some others; about 3.2% of the full set was active somewhere.
NR2E3 ag-1 – agonists of human nuclear receptor NR2E3. inhibition of corepressor binding, % at 4.78 µM. 320,000 tested, 0.12% active. AID 2300. GST-NR2E3/biotin-RetCOR TR-FRET, 1536-well;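 active = percent inhibition above the cutoff of mean plus 3 SD of all tested compounds, set per screening campaign, cut at about 20% in these data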;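 note: 0% = DMSO wells and 100% = biotin wells as full block of FRET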
Target sequence (Q9Y5X4 whole entry, looked up): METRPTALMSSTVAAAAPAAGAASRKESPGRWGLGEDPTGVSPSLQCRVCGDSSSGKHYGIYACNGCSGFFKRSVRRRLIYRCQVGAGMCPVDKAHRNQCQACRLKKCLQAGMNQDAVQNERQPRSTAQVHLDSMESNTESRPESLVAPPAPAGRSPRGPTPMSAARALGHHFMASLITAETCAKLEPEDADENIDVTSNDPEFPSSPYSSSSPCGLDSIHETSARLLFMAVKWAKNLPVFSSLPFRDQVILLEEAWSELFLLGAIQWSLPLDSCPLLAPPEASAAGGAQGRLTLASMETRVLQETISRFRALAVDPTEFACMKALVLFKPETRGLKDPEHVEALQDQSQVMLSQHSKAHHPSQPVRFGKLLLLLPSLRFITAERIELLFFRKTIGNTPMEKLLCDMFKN
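Material: NR2E3–RetCOR corepressor complex | Quantity: 1.35 nM GST-tagged NR2E3 final | Schedule: 5 h at 4 °C | Replication: Singlicate compound wells | Reagent: RetCOR corepressor, biotinylated, 7 nM | Controls: Biotin wells as high control, 0.6% DMSO wells as low control | Signal: TR-FRET, Eu(K)-anti-GST donor, streptavidin-D2 acceptor, ex 340, em 617/671 nm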
DAX1 inh-1 – inhibits human nuclear receptor DAX1; AID 504766; inhibition, % at 6.75 µM; HEK293 Gal4-DAX1 luciferase reporter, luminescence; 340,000 tested, 0.99% active; P51843;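 active = inhibition above the mean over all tested compounds plus 3 SD, cut at about 4.2% in these data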;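 note: 0% = DAX1-transfected cells with DMSO and 100% = empty-vector control cells with DMSO; inhibition shows as a rise in luminescence from relieved DAX1 repression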
NR2E3 ag-2 – human photoreceptor-specific nuclear receptor agonism. Q9Y5X4. CHO-S Gal4-NCOR/VP16-NR2E3 two-hybrid, luciferase. inhibition of corepressor binding, % at 3.98 µM. 360,000 tested, 0.35% active;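 active = inhibition above the mean of all tested compounds plus 3 SD, cut at about 70% in these data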;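 note: 0% = DMSO with NR2E3 transfected cells and 100% = cells lacking NR2E3 construct; higher means lower luciferase signal from less NR2E3 corepressor binding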
SMARCA2 act – SMARCA2 function activation, primary screen | MG213 cells, MMTV-luciferase reporter, dexamethasone, overnight | activation, % at 9.1 µM | 370,000 tested, 1% active; in the data active = activation above about 7.8%;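 note: 0% = vehicle wells and 100% = reference activator wells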
DAX1 inh-2 – inhibitors of DAX1 repression of SF-1 activated StAR promoter. AID 652010. inhibition, % at 6.8 µM. HEK293T StAR-luciferase reporter, SF-1/DAX-1 repression relief. 370,000 tested, 1.1% active;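 active = inhibition above the mean over all tested compounds plus 3 SD, cut at about 3.6% in these data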;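 note: 0% = DAX-1 cells with DMSO and 100% = cells lacking DAX-1 with DMSO; higher inhibition means more luminescence from relief of DAX-1 repression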
GASC-1 inh – inhibitors of human GASC-1 (JMJD2C) demethylase; inhibition, % at 2.35 µM; 330,000 tested, 0.069% active; GST-JMJD2C(1-420) H3K9me3 demethylation, DELFIA europium;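 active = more than half of a compound's replicate wells show inhibition beyond 50%, single wells judged on their own value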;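 note: signal counts dimethyl H3K9 product captured on neutravidin plate; 0% = median of DMSO wells and 100% = 0.3 times that DMSO median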
NR2E3 ag confirm – confirmation of human NR2E3 agonists; shares compounds with NR2E3 ag-2; CHO-S mammalian two-hybrid NR2E3-NCOR, luciferase luminescence; inhibition, % at 3.98 µM; 2,300 tested, 51% active; AID 624378;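 active = average inhibition above a cutoff equal to the mean inhibition of all tested compounds plus one SD, cut at about 70% in these data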;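 note: 0% = DMSO in NR2E3 cells and 100% = DMSO in cells lacking NR2E3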
VP16 counter – reduces GAL4-VP16 reporter signal in NR2E3 counterscreen; shares compounds with NR2E3 ag-2; CHO-S GAL4-VP16 luciferase reporter, luminescence; inhibition, % at 3.98 µM; 2,300 tested, 29% active; AID 624379;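 active = mean inhibition above a cutoff equal to the average over all tested compounds plus one standard deviation, cut at about 70% in these data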;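 note: luciferase from a UAS reporter driven by GAL4-VP16 transactivation; 0% = DMSO with VP16-transfected cells and 100% = DMSO with cells lacking VP16; higher means less reporter light so more repression of VP16 activity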
* marks the source's active call; other numbers are inactive results; · = not tested or not shown.

SMILES	NR2E3 ag-1	DAX1 inh-1	NR2E3 ag-2	SMARCA2 act	DAX1 inh-2	GASC-1 inh	NR2E3 ag confirm	VP16 counter
COc1ccccc1N(CCC#N)C(=O)COC(=O)CCC(=O)c1ccc(F)cc1	0	0	4	-2	-1	8	·	·
S=c1[nH]ncn1/N=C/c1ccc(Br)cc1	-1	-1	-7	0	0	4	·	·
C=C(C)Cn1c(SCC(=O)N/N=C(\C)c2ccc(Br)cc2)nnc1-c1ccc(Br)cc1	·	·	·	-4	0	·	·	·
CCOc1ccc(C(O)(c2ccccc2)C(CN2CCCC2)c2ccccc2)cc1 (stereo not given)	1	2	-8	-1	0	5	·	·
Cc1ccc(-c2nn(CCC#N)cc2C=C(C#N)C#N)cc1	4	2	0	0	0	-24	·	·
O=C(CCCN1C(=O)C(=Cc2ccc3c(c2)OCO3)SC1=S)Nc1ccc(C(=O)O)c(O)c1	·	·	50	-5	2	·	8	66
COc1ccc(CNC(=O)c2cccc3c(-c4cnn(C)c4)coc23)cc1OC	·	·	63	-3	-4	·	41	34
CC1(C(=O)Nc2cnc3ccccc3c2)CCN1Cc1ccccc1OC(F)F (stereo not given)	·	·	-9	-4	-2	·	·	·
Cn1cc(C(=O)c2ccc(Cl)cc2)cc1-c1nc2ccccc2n1C	0	-2	49	-3	-3	-3	36	42
COC(=O)c1cc(-c2cc(Cl)ccc2OC)c(=O)n2c1CCC2	·	·	·	-1	0	·	·	·
O=C(NCc1ccccc1C(F)(F)F)c1cccc2c1C(=O)c1ccc(N3CCOCC3)cc1S2(=O)=O	·	1	-5	-1	0	14	·	·
Cc1ccc(S(=O)(=O)CC2CSc3nc(N)cc(=O)n32)cc1 (stereo not given)	-3	0	-29	0	0	4	·	·
COc1cccc(/C=C2\SC(=S)N(CCCC(=O)Nc3cccc(C(=O)O)c3)C2=O)c1	·	1	68	·	·	·	23	58
Cc1nn(Cc2ccc(C(=O)Nc3nccs3)cc2)c(C)c1Cl	3	1	68	5	0	-1	63	43
CCOc1ccc(-c2nc(CSCC(=O)NC3CC3)c(C)o2)cc1	2	0	109*	·	·	-33	95*	95*
Cc1cc(N/N=C/c2ccco2)c2ccccc2n1	-2	0	-21	0	0	-10	·	·
Cc1cc(C(=O)COC(=O)C23CC4CC(CC(O)(C4)C2)C3)c(C)n1-c1c(C)n(C)n(-c2ccccc2)c1=O	-2	0	-13	-1	0	78	·	·
O=C(Nc1c(-c2ccc(F)c(F)c2)nc2ncccn12)C1CC1	·	·	·	-2	-1	·	·	·
COCCNC(=O)CSCc1nc(-c2ccc(SC)cc2)oc1C	3	-2	92*	-2	-1	-2	85*	86*
C[C@H](O)[C@@H]1C(=O)N2CCc3ccc(N4CCN(C)CC4)cc3[C@@H]2C[C@@H]1N(C)C(=O)Nc1cc(Cl)cc(Cl)c1	·	-1	-9	-5	3	·	·	·
Cc1ccc2nc(NC(=O)c3ccco3)sc2c1	-10	-4	-45	1	1	14	·	·
O=[N+]([O-])c1cccc(CN2CCCCCC2)c1	2	1	6	-4	0	-2	·	·
O=C(Nc1ccc(N2CCCC2)cc1)c1cccc(Cl)c1Cl	1	0	-80	2	0	-2	·	·
COC(=O)[C@]12C[C@H](CC(=O)NCCC(C)C)C(=O)N(Cc3cccc4ccccc34)C1=C[C@H](C(C)(C)C)O[C@@H]2C	·	·	·	-4	0	·	·	·
COc1cc(OC)cc(C(=O)Nc2ccc3c(c2)n(C)c(=O)n3C)c1	0	1	-20	0	0	0	·	·
N#Cc1ccc(NC(=O)OC2CC3CC2[C@H]2CCCCN2[C@H]3Cc2ccccc2)cc1 (stereo not given in full)	·	·	·	-1	-1	·	·	·
CCC(=O)N1CCc2cc(S(=O)(=O)Nc3ccc4c(c3)OCCO4)ccc21	-1	-2	53	-4	-1	22	89*	78*
